The sample as a whole holds a higher share of hits than the screen did.
PTEN del growth: growth suppression of PTEN-null HCT116, primary screen, cell-based, CellTiter-Glo | HCT116 PTEN-null viability, 60 h; hits give low values | viability, % at 10 µM | hit rate 1.2% among 140,000;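 active means viability at or below a set limit, 4 SD under the median of all tested compounds, cut at about 3.7% in these data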;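 further: PTEN knockout HCT116 line with beta catenin targeted HCT116 as companion control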
Fibroblast inh: antiproliferative effect on LL 47 fibroblasts – human, LL 47 cells, CellTiter-Glo luminescence, primary screen. LL 47 human lung fibroblast viability, ATP luminescence; hits give low values. viability, % at 10 µM. hit rate 1.1% among 85,000. AID 719, 2007;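 active means viability at or below 50% in the single dose screen; inactive means viability above 50%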;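 further: compound exposure lasted 72 h before the ATP readout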
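test system = LL 47 human lung fibroblasts | amount = 1,150 fibroblasts seeded per well | medium = 15% FBS in IMEM | times = overnight cell rest, 72 h compound treatment at 37 °C | measured by = CellTiter-Glo luminescence measuring cellular ATP | read-out = viability percentage against median untreated-cell control | benchmarks = cell-only wells, no compound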
HUVEC prolif 384: inhibitors of HUVEC proliferation, primary screen, cell-based, 384-well | viability, % at 10 µM (by protocol) | CellTiter-Glo luminescence, 72 h; hits give low values | hit rate 1.1% among 86,000;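 active means viability at or below 30%; inactive means viability above 30%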
H69AR growth 86K: proliferation blockers of H69AR lung cancer cells, primary screen, cell-based, human, 86K library; H69AR lung tumor viability, ATP luminescence, 72 h; hits give low values; viability, % at 10 µM; hit rate 6% among 85,000; AID 598, 2007;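 active means viability at or below 40%; inactive means viability above 40%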;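 further: multidrug resistant small cell line overexpressing MRP-1 efflux transporter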
bCat KO growth: primary screen for growth suppressors in beta-catenin knockout HCT116 cells (colon tumor, human); HCT116 beta-catenin knockout viability, CellTiter-Glo, 60 h; hits give low values; viability, % at 10 µM; hit rate 1.5% among 140,000;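 active means viability at or under a set limit, the compound median less 4 SD, cut at about 6% in these data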
Of the large screens only hits and unclear results are named; the others gave an inactive call.

N/C(=N\OC(=O)C1CCCCC1)c1ccccn1	none (no result: Fibroblast inh, HUVEC prolif 384, H69AR growth 86K)
CCOc1ccc(NC(=NCc2ccc3c(c2)OCO3)SC2CC(=O)N(c3ccc(OCC)cc3)C2=O)cc1 (stereo not drawn)	Fibroblast inh 43, HUVEC prolif 384 26, bCat KO growth 2.2
O=C(NCC1OCCc2ccccc21)c1ccc(NC(=O)c2ccc(Cl)cc2Cl)cc1 (stereo not drawn)	PTEN del growth 1.9, bCat KO growth 4.9 (no result: Fibroblast inh, HUVEC prolif 384, H69AR growth 86K)
CCc1ccc(C2CC(c3cccc(OC)c3)n3nc(N)nc3N2)cc1 (stereo not drawn)	none (no result: PTEN del growth, bCat KO growth)
CCCOc1cc(C)c(S(=O)(=O)n2ccc(C)n2)cc1C	none
CC(=O)c1cnc(N(C)C)s1	none
Cc1ccc(NC(=O)c2cc(-c3ccc(C)o3)nc3ccccc23)cc1	H69AR growth 86K 32
COc1cccc(-c2cc(C(=O)Nc3cc(OC)c(OC)c(OC)c3)no2)c1	H69AR growth 86K 17
COc1cccc(-c2nnc3n2N=C(c2cc(OC)ccc2OC)CS3)c1	none (no result: Fibroblast inh, HUVEC prolif 384, H69AR growth 86K)
CC(=O)c1cc2c(cc1NS(=O)(=O)c1ccc3c(c1)OCCO3)OCO2	none
NC(=O)c1c(NC(=O)CSc2nnc(-c3ccccc3)n2CC2CCCO2)sc2c1CCC2 (stereo not drawn)	H69AR growth 86K 33
O=C(NCC(c1cccs1)N1CCOCC1)c1ccccc1NS(=O)(=O)c1ccc(Br)cc1 (stereo not drawn)	none (no result: Fibroblast inh, HUVEC prolif 384, H69AR growth 86K)
CN(C)S(=O)(=O)N1CCc2ccccc21	none
Cc1ccc2nc(C(F)(F)F)c(C#N)c(N)c2c1	bCat KO growth 3.6 (no result: Fibroblast inh, HUVEC prolif 384, H69AR growth 86K)
O=C(c1cc(-c2cccc(O)c2)on1)N1CCN(C(c2ccccc2)c2ccccc2)CC1	H69AR growth 86K 5.2
Cc1ccccc1C(=O)NNC(=O)CSc1nnc(-c2ccncc2)n1-c1ccccc1	none (no result: Fibroblast inh, HUVEC prolif 384, H69AR growth 86K)
COc1cc2c(cc1OC)C(c1ccccc1)N(C(=O)CCl)CC2 (stereo not drawn)	PTEN del growth 2.0, bCat KO growth 1.9 (no result: Fibroblast inh, HUVEC prolif 384, H69AR growth 86K)
COc1ccc(/C=C2/C(=O)N(CC3CCCO3)C(=S)N2C)c(OC)c1 (stereo not drawn)	none (no result: Fibroblast inh, HUVEC prolif 384, H69AR growth 86K)
CCCCC1(CC(=O)OC)C(=O)N(c2ccccc2)N(c2ccccc2)C1=O	none (no result: Fibroblast inh, HUVEC prolif 384, H69AR growth 86K)
COc1cc([N+](=O)[O-])ccc1N/C=C/C(=O)c1cccs1	HUVEC prolif 384 28.7
CCOc1ccc(CN(C(=O)c2oc3cc(C)ccc3c2C)C2CCS(=O)(=O)C2)cc1 (stereo not drawn)	H69AR growth 86K 11
CCOC(=O)c1cc2sc(C)cc2n1CC(=O)N1CCOCC1	none
CCCCOc1ccc(NC2=NC3(CCCC3)N=C(N)N2)cc1	none
CCN(CC)Cc1nc2c(c(=O)[nH]1)C1(CCCCC1)Cc1ccccc1-2	none
Cc1cc(=O)[nH]c(N=N/C(=N/Nc2ccc(O)cc2)c2ccccc2)n1	H69AR growth 86K 32
O=C(NNC(=O)c1ccc([N+](=O)[O-])o1)c1ccccc1	Fibroblast inh 43
CCOC(=O)c1[nH]c2ccccc2c1NC(=O)c1ccc2c(c1)OCO2	H69AR growth 86K 22
O=C(NCC(c1cccs1)N1CCOCC1)c1ccc(Br)o1 (stereo not drawn)	H69AR growth 86K 23
CCOc1cc2[nH]c(=S)n(CCc3ccc(OC)c(OC)c3)c(=O)c2cc1OCC	Fibroblast inh 17, HUVEC prolif 384 16, H69AR growth 86K 3.0
CCn1c(=O)c2c3c(sc2n2c(=S)[nH]nc12)CCC3	none
Cc1cc(C(=O)CN2C(=O)NC(C)(c3cccc(Br)c3)C2=O)c(C)n1Cc1ccco1 (stereo not drawn)	PTEN del growth 3.4, bCat KO growth 1.8
CC/C(=N\NC(=O)c1cc(C)nc2ccccc12)c1ccc(C)s1	none (no result: Fibroblast inh, HUVEC prolif 384, H69AR growth 86K)
Cc1c2c(n3c(nc4ccccc43)c1C#N)N(Cc1ccccn1)CC2	none (no result: PTEN del growth, bCat KO growth)
Cc1c(Cl)cccc1NC(=O)CCCN1C(=O)CCC1=O	none
Cc1sc2ncnc(NCC(c3ccco3)N3CCCC3)c2c1C (stereo not drawn)	H69AR growth 86K 36
CCn1c(SCC(=O)NC2CCCCC2)nc2c(c1=O)SC(C)C2 (stereo not drawn)	H69AR growth 86K 39
Cc1ccc(CN(CC(=O)NC2CCCC2)C(=O)CSc2nnc(COc3ccccc3)o2)cc1	H69AR growth 86K 16
CC(=O)NS(=O)(=O)c1ccc(NC(=O)c2ccc3c(c2)C(=O)N(CCC(C)C)C3=O)cc1	none (no result: Fibroblast inh, HUVEC prolif 384, H69AR growth 86K)
CCOC(=O)N1CCN(c2cc3[nH]c(=S)[nH]c3cc2F)CC1	none
COc1ccc(-c2cc(C#N)nc(N3CCNCC3)n2)cc1	PTEN del growth 0.4, Fibroblast inh 2.0, H69AR growth 86K 1.4, bCat KO growth 0.6
COc1ccc(NC(=O)c2cncc(Br)c2)cc1S(=O)(=O)N1CCCCC1	none (no result: Fibroblast inh, HUVEC prolif 384, H69AR growth 86K)
Cc1oc(-c2ccccc2F)nc1CN1CCC(C(=O)NCCC2=CCCCC2)CC1	HUVEC prolif 384 20
COC(=O)c1cccc(NS(=O)(=O)c2ccc(OC)cc2)c1C	H69AR growth 86K 23
COc1ccc(C(=O)Nc2ccccc2C(=O)NC(C(=O)NCc2ccco2)C(C)C)cc1 (stereo not drawn)	PTEN del growth 2.0, Fibroblast inh 39, H69AR growth 86K 1.2, bCat KO growth 1.2
Cc1cccc(/C=N/NC(=O)C2CCCNC2=O)c1 (stereo not drawn)	none (no result: Fibroblast inh, HUVEC prolif 384, H69AR growth 86K)
O=c1c(Cl)c(Nc2cccc(Cl)c2)cnn1-c1nc2ccccc2s1	none (no result: Fibroblast inh, HUVEC prolif 384, H69AR growth 86K)
O=C1/C(=C/c2ccc([N+](=O)[O-])cc2)C=C(c2ccccc2)N1c1ccc(O)cc1	PTEN del growth 2.2, HUVEC prolif 384 9.9, H69AR growth 86K 26, bCat KO growth 2.2
CCCCCOP(=O)(OCCCCC)C1(NS(=O)(=O)c2ccccc2)C=CC(=O)c2ccccc21 (stereo not drawn)	H69AR growth 86K 19
Cc1c(CCO)c(=O)n(-c2ccccc2)n1S(=O)(=O)c1ccc(Cl)cc1	none
Cc1n[nH]c(C)c1S(=O)(=O)N(CC(=O)N1CCc2ccccc21)c1ccc(C(C)C)cc1	H69AR growth 86K 31
CCN(CC)S(=O)(=O)c1ccc2c(c1)nc(CCC(=O)Nc1cccc(C(F)(F)F)c1)n2CC	H69AR growth 86K 14
CC(=O)NC1=C(NC2CCS(=O)(=O)C2)C(=O)c2ccccc2C1=O (stereo not drawn)	none (no result: Fibroblast inh, HUVEC prolif 384, H69AR growth 86K)
CCCn1c(Nc2nc3ccccc3n2C)nc2ccccc21	PTEN del growth 2.0, HUVEC prolif 384 3.0, H69AR growth 86K 3.1, bCat KO growth 2.2
Cc1nn(-c2ccccc2)c2c1C(c1ccc([N+](=O)[O-])cc1)N1C(=N2)C(=O)Nc2ccccc21 (stereo not drawn)	none (no result: Fibroblast inh, HUVEC prolif 384, H69AR growth 86K)
Cc1cccc(NS(=O)(=O)c2ccc3c(c2)Cc2cc(S(=O)(=O)Nc4cccc(C)c4C)ccc2-3)c1C	none (no result: Fibroblast inh, HUVEC prolif 384, H69AR growth 86K)
O=C(CCc1ccccc1)Nc1ccc(Cl)cn1	H69AR growth 86K 29.8

High-throughput results (PubChem BioAssay)
